Test results reported in ChEMBL document CHEMBL1141385, “Lignans from Dysosma versipellis with inhibitory effects on prostate cancer cell lines” (J Nat Prod, 2007).

Columns and labels:
LNCaP = assay: Cytotoxicity against androgen sensitive human LNCaP cells; type: cell-based
Summary of the method: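 LNCaP (androgen-sensitive human prostate cancer) cells kept as monolayers in DMEM with 10% FBS, 2 mM L-glutamine, penicillin/streptomycin, 5% CO2. Seeded at 5000 cells/well, attached overnight, then exposed to compounds or DMSO vehicle for 48 h. MTS added for 2–4 h at 37 °C; formazan absorbance read at 490 nm. At least three experiments, each in triplicate.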

PC-3 = assay: Cytotoxicity against androgen-independent human PC3 cells; type: cell-based
Summary of the method: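 PC-3 (androgen-independent human prostate cancer) cells kept as monolayers in DMEM with 10% FBS, 2 mM L-glutamine, penicillin/streptomycin, 5% CO2. Plated at 3000 cells/well and left to attach overnight. Treated with compounds or DMSO vehicle for 48 h. Viability read by MTS (2–4 h, 37 °C) as absorbance at 490 nm. Run at least three times in triplicate.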

| Structure (SMILES) | IC50 (LNCaP) [nM] | IC50 (PC-3) [nM] |
| --- | --- | --- |
| COc1cc([C@@H]2c3cc4c(cc3[C@H](O)[C@H]3COC(=O)[C@H]23)OCO4)cc(OC)c1O | 56 | 82 |
| COc1cc([C@@H]2c3cc4c(cc3C[C@H]3COC(=O)[C@@H]32)OCO4)cc(OC)c1O [4'-DEMETHYLDEOXYPODOPHYLLOTOXIN] | 150 | 140 |
| COc1cc([C@@H]2c3cc4c(cc3C[C@H]3COC(=O)[C@@H]32)OCO4)cc(OC)c1OC [DESOXYPODOPHYLLOTOXIN] | 30 | 32 |
| COc1cc2c(O)c3c(c(-c4ccc5c(c4)OCO5)c2cc1OC)C(=O)OC3 [DIPHYLLIN] | 11500 | 7200 |
| COc1cc(O)cc([C@@H](O)[C@@H]2CO[C@@H](c3ccc(O)c(OC)c3)[C@@H]2CO)c1 [DYSOSMAROL] | 16000 | 16000 |
| COc1cc([C@@H]2c3cc4c(cc3[C@H](O)[C@H]3COC(=O)[C@H]23)OCO4)cc(OC)c1OC [PODOFILOX] | 31 | 34 |
